≈ marks a conversion by molar mass, not a printed value. Entries after “also recorded” stand apart in the source; their conditions may differ.
Experiments:
SOD1^G93A [1] = molecular target: T1, SOD1^G93A (Homo sapiens, UniProt P00441, G94A); assay: In vivo target engagement
Method in brief: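 Hemizygous B6SJL-Tg(SOD1*G93A)1Gur/J mice (15–30 weeks, either sex) were dosed in PBS or water (<2% final DMSO): 10 mg/kg IV, 12.5 or 30 mg/kg SC, or 20 mg/kg SC with collection at 1 h. Blood and brain underwent chloroform–ethanol extraction, then intact-protein C4 LC-MS for %TE against a 37% METE. Doses were re-estimated as old dose × (METE/%TE). Duplicate.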

[2] = molecular target: human serum albumin (HSA) (Homo sapiens, UniProt P02768); type: in vitro ADME; conditions: intact protein LC-MS
Chain of human serum albumin (HSA) (P02768 25-609): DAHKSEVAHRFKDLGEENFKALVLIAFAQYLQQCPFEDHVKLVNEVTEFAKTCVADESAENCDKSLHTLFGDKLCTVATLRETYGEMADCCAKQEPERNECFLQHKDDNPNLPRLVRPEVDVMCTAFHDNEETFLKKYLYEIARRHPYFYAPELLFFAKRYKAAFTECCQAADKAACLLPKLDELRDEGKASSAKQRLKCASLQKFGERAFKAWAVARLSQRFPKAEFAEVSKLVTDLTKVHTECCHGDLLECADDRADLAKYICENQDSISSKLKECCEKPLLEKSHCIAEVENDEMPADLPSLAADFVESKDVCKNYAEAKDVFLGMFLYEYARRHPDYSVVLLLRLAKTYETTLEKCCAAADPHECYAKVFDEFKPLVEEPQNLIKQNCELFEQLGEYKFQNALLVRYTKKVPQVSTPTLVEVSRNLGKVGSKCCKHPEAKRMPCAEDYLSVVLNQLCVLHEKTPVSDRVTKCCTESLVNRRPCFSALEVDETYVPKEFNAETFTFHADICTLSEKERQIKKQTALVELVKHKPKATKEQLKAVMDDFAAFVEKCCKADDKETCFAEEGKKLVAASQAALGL

SOD1^G93A [3] = molecular target: T1, SOD1^G93A; assay: Intact protein LC-MS of covalent drug candidates with purified SOD1^G93A; type: binding
SOD1^G93A [4] = molecular target: T1, SOD1^G93A; type: binding; conditions: transgenic ALS^G93A mouse brain homogenate
albumin = conditions: cited from earlier work
[5] = Solubility limit in IV dose formulation; type: physicochemical
SOD1^G93A mouse model = conditions: cited from earlier work

T1 sequence (P00441 2-154 G94A limits assumed): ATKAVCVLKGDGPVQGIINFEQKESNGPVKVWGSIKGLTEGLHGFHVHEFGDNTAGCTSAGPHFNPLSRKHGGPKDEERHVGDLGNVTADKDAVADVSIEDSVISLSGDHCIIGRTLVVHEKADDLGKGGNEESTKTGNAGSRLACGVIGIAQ

SMILES: [O-][S+]1CCCCS1 (stereo not shown) [S-XL6, 1,2-dithiane-1-oxide]
- in vivo target engagement, detection of drug-protein complex (SOD1^G93A [1]; brain, 1-hr post-dose via SC): successful detection of cross-linked dimer
- covalent binding to HSA [2]: negligible binding; also recorded: no detectable HSA binding
- proposed MoA confirmed by intact drug-protein mass (D1) (SOD1^G93A [3]): confirms the proposed MoA
- in vitro target engagement in target tissue homogenate (predicted mass shift) (SOD1^G93A [4]): show the predicted mass shifts

SMILES: CN(C)C/C=C/C(=O)Nc1cc2c(Nc3ccc(F)c(Cl)c3)ncnc2cc1O[C@H]1CCOC1 [afatinib]
- covalent binding to HSA [2]: minimal binding; also recorded: limited, but detectable covalent binding

SMILES: N.N.[Cl][Pt][Cl] [cisplatin]
- proposed MoA confirmed by intact drug-protein mass (D1) (SOD1^G93A [3]): shows the predicted molecular mass

SMILES: CCN(CC)C(=S)SSC(=S)N(CC)CC [disulfiram]
- METE reached in vivo (D5) (SOD1^G93A [1]; at a 20 mg/kg dose imposed by solubility limit): could not be reached
- covalent binding to HSA [2]: showed drug-related mass shifts with HSA
- plasma protein binding via albumin (albumin): high plasma protein binding
- solubility [5]: 4 mg/mL (≈ 13.5 mM)
- proposed MoA confirmed by intact drug-protein mass (D1) (SOD1^G93A [3]): shows the predicted molecular mass

SMILES: O=c1c2ccccc2[se]n1-c1ccccc1 [ebselen]
- METE reached in vivo (D5) (SOD1^G93A [1]; at ~22% of LD50 (20 mg/kg SC, 1 h)): could not be reached
- effect on SOD1 in vivo (modification of SOD1^G93A) (SOD1^G93A [1]; brain and blood of dosed SOD1^G93A mouse): promoting cysteinylation (in brain) and glutathionylation (in blood)
- covalent binding to HSA [2]: showed drug-related mass shifts with HSA
- survival (SOD1^G93A mouse model): improves survival
- proposed MoA confirmed by intact drug-protein mass (D1) (SOD1^G93A [3]): confirms its proposed MoA
- in vitro target engagement in target tissue homogenate (predicted mass shift) (SOD1^G93A [4]): show the predicted mass shifts

SMILES: C=CC(=O)N1CCC[C@@H](n2nc(-c3ccc(Oc4ccccc4)cc3)c3c(N)ncnc32)C1 [ibrutinib]
- covalent binding to HSA [2]: minimal binding; also recorded: limited, but detectable covalent binding

SMILES: C=CC(=O)N1CCN(c2nc(=O)n(-c3c(C)ccnc3C(C)C)c3nc(-c4c(O)cccc4F)c(F)cc23)[C@@H](C)C1 [sotorasib]
- covalent binding to HSA [2]: negligible binding
